Test results as given in ChEMBL document CHEMBL3872208, “Synthesis and pharmacological characterization of novel N-(trans-4-(2-(4-(benzo[d]isothiazol-3-yl)piperazin-1-yl)ethyl)cyclohexyl)amides as potential multireceptor atypical antipsychotics” (Eur J Med Chem, 2016).
pKi: −log10 of the molar value. Activity calls are given as the source filed them. The calls are words filed in the database; no cut-off is given here.

What was measured:
D(3) dopamine receptor = D(3) dopamine receptor (Homo sapiens, UniProt P35462); assay: Displacement of [3H]methyl-spiperone from recombinant human D3 receptor expressed in CHO cell membranes after 60 mins by scintillation counting method
D(3) dopamine receptor, sequence (P35462 whole entry): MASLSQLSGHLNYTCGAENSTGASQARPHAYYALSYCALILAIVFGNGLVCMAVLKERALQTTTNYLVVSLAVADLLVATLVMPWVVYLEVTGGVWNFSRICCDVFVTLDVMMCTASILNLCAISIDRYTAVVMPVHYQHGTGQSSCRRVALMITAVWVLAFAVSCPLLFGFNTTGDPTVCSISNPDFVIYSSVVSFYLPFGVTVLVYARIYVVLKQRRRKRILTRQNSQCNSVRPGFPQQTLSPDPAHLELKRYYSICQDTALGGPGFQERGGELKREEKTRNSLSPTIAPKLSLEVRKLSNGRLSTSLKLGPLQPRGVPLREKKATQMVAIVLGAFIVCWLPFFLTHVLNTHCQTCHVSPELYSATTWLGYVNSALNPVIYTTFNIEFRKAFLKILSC

D(2) dopamine receptor = D(2) dopamine receptor (Homo sapiens, UniProt P14416); assay: Displacement of [3H]spiperone from recombinant human D2L receptor expressed in CHO cell membranes after 60 mins by scintillation counting method
D(2) dopamine receptor, sequence (P14416 whole entry): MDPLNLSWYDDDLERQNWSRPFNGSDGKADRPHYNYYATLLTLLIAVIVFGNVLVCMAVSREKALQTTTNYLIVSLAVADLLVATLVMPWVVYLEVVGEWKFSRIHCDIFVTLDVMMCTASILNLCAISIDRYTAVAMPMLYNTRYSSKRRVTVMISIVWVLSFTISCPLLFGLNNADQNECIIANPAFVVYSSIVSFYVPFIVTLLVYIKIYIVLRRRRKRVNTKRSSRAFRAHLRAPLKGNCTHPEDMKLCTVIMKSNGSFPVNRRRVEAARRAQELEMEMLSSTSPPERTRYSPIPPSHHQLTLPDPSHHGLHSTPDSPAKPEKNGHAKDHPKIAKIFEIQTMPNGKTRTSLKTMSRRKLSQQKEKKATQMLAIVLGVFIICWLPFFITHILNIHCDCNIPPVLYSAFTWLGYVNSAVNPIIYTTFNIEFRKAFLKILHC

[1] = target: T1, 5-hydroxytryptamine receptor 1A (Homo sapiens, UniProt P08908); assay: Displacement of [3H]8-OH-DPAT from recombinant human 5-HT1A receptor expressed in HEK293 cell membranes after 60 mins by scintillation counting method
T1 sequence (P08908 whole entry): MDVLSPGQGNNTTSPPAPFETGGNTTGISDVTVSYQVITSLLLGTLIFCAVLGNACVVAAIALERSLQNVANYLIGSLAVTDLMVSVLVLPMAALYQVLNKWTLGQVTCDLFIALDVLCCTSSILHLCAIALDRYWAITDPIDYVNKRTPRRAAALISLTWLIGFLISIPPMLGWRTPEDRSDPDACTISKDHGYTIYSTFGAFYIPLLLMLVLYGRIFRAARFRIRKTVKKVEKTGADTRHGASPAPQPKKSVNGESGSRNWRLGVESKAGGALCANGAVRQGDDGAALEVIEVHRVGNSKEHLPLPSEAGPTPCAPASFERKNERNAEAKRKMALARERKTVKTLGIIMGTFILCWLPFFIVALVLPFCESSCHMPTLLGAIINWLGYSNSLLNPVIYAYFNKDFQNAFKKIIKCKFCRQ

[2] = target: T2, 5-hydroxytryptamine receptor 2A (Homo sapiens, UniProt P28223); assay: Displacement of [3H]ketanserin from recombinant human 5-HT2A receptor expressed in HEK293 cell membranes after 60 mins by scintillation counting method
T2 sequence (P28223 whole entry): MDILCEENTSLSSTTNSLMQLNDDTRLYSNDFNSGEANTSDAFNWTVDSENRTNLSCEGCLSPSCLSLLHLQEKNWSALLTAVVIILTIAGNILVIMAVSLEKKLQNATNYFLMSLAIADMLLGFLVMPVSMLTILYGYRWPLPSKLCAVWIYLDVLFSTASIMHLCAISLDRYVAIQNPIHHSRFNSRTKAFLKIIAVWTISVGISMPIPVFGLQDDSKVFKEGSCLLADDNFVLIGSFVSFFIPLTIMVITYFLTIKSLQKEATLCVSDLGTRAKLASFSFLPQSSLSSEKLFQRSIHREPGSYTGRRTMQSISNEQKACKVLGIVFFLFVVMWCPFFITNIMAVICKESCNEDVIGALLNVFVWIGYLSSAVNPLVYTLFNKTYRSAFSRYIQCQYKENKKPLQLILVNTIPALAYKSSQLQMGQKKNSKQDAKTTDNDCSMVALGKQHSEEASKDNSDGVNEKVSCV

CHO = assay: Selectivity ratio of Ki for displacement of [3H]spiperone from recombinant human D2L receptor expressed in CHO cell membranes to Ki for displacement of [3H]methyl-spiperone from recombinant human D3 receptor expressed in CHO cell membranes
Method in brief: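 D2L binding: CHO membranes (16 µg protein) with 0.3 nM [3H]methyl-spiperone in 50 mM Tris-HCl pH 7.4, 120 mM NaCl, 10 mM MgCl2, 1 mM EDTA, with butaclamol for nonspecific binding. D3 binding: membranes (8 µg) with 0.3 nM [3H]methyl-spiperone in the same Tris buffer with 5 mM KCl, 5 mM MgCl2, 5 mM EDTA, with (+)butaclamol for nonspecific binding. Both run 60 min at 22 °C, then GF/B filtration. Ki by Cheng–Prusoff; ratio is D2 Ki/D3 Ki.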

[3] = target: T2, 5-hydroxytryptamine receptor 2A; settings: CHO-K1, 10 uM
[4] = target: T3, 5-hydroxytryptamine receptor 1A (Homo sapiens) (UniProt P08908); settings: CHO-K1, 10 uM
T3 sequence (whole entry): T1 sequence (P08908 whole entry)

Rattus norvegicus [5] = assay: Toxicity in Sprague-Dawley rat assessed as cataleptogenic effect by measuring time spent in cataleptic position at 1 to 10 mg/kg, po measured after 0.5 to 2 hrs; type: organism-based; settings: in vivo
Method in brief: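 Male SD rats (180–250 g, n = 7) dosed orally at 1.0, 3.0 or 10.0 mg/kg. Forepaws placed on a bar 0.9 cm in diameter, 11 cm high, at 30, 60 and 120 min after dosing. Time held is expressed as a percentage of the 60 s maximum (mean ± SEM).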

Rattus norvegicus [6] = assay: Antipsychotic activity in Sprague-Dawley rat assessed as inhibition of conditioned avoidance behavior at 1.0 to 2.0 mg/kg, ip administered as single dose measured after 1 hr; type: functional, organism-based
Method in brief: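 Male SD rats (150–180 g, 6 per group) trained in automated shuttle-boxes; only rats exceeding 80% avoidance were used. Single i.p. dose of 1.0 or 2.0 mg/kg given 1 h before a 20-trial session. Read-out is percentage of avoidance (mean ± SEM, n = 6), compared with the vehicle group.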

Row | SMILES | pKi (D(3) dopamine receptor) | pKi (D(2) dopamine receptor) | pKi [1] | pKi [2] | inhibition [3] [%] | inhibition [4] [%] | Ratio Ki (CHO) | Activity (Rattus norvegicus [5]) | inhibition (Rattus norvegicus [6])
1 | O=C(N[C@H]1CC[C@H](CCN2CCN(c3nsc4ccccc34)CC2)CC1)N1CCOCC1 | 8.80 | 8.66 | 7.82 | 8.49 |  |  | 1.38 |  | 
2 | CCOC(=O)N[C@H]1CC[C@@H](CCN2CCN(c3nsc4ccccc34)CC2)CC1 | 8.70 | 8.40 | 9.24 | 9.74 |  |  | 2 |  | 
3 | O=C(N[C@H]1CC[C@@H](CCN2CCN(c3nsc4ccccc34)CC2)CC1)c1ccco1 | 8.64 | 8.20 | 8.66 | 9.72 |  |  | 2.74 |  | 
4 | CC(C)N(C(=O)N[C@H]1CC[C@H](CCN2CCN(c3nsc4ccccc34)CC2)CC1)C(C)C | 8.85 | 9.14 | 8.64 | 9.42 |  |  | 0.51 |  | 
5 | O=C(NC[C@H]1CC[C@H](CN2CCN(c3nsc4ccccc34)CC2)CC1)c1ccco1 | 9.00 | 8.05 | 8.28 | 7.80 |  |  | 8.9 |  | 
6 | CC(=O)N[C@H]1CC[C@H](CCN2CCN(c3nsc4ccccc34)CC2)CC1 | 9.80 | 7.60 | 9.16 | 8.24 |  |  | 156 |  | 
7 | CCCS(=O)(=O)N[C@H]1CC[C@H](CCN2CCN(c3nsc4ccccc34)CC2)CC1 | 9.66 | 8.72 | 8.96 | 9.47 |  |  | 8.64 |  | 
8 | O=C(N[C@H]1CC[C@H](CCN2CCN(c3nsc4ccccc34)CC2)CC1)c1ccc[nH]1 |  |  |  |  |  |  | 0.68 |  | 
9 | Cc1nc2n(c(=O)c1CCN1CCC(c3noc4cc(F)ccc34)CC1)CCCC2 [RISPERIDONE] |  |  |  |  |  |  |  | Non-Toxic | 
10 | CN(C)C(=O)N[C@H]1CC[C@H](CCN2CCN(c3nsc4ccccc34)CC2)CC1 | 9.40 | 9.28 | 8.92 | 9.22 |  |  | 1.33 |  | 
11 | O=C(N[C@H]1CC[C@H](CCN2CCN(c3nsc4ccccc34)CC2)CC1)c1cccs1 | 10.25 | 9.72 | 8.96 | 9.82 |  |  | 3.4 |  | 
12 | O=C(N[C@H]1CC[C@H](CCN2CCN(c3nsc4ccccc34)CC2)CC1)c1ccccc1 | 10.33 | 9.48 | 8.77 | 9.62 |  |  | 7.02 |  | 
13 | CN(C(=O)N[C@H]1CC[C@H](CCN2CCN(c3nsc4ccccc34)CC2)CC1)c1ccccc1 | 8.92 |  | 8.28 |  |  |  |  |  | 
14 | O=C(c1ccco1)N1CCC(CCN2CCN(c3nsc4ccccc34)CC2)CC1 | 8.14 | 7.82 | 9.14 | 8.66 |  |  | 2.2 |  | 
15 | O=C(N[C@H]1CC[C@H](CCN2CCN(c3nsc4ccccc34)CC2)CC1)C1CCCCC1 | 9.72 | 9.03 | 8.25 | 9.44 |  |  | 4.95 |  | 
16 | N[C@H]1CC[C@H](CCN2CCN(c3nsc4ccccc34)CC2)CC1 | 8.02 | 8.34 | 8.14 | 9.68 |  |  | 0.48 |  | 
17 | CCOC(=O)N1CCC(CCN2CCN(c3nsc4ccccc34)CC2)CC1 | 8.06 | 8.00 | 8.89 | 8.48 |  |  | 1.15 |  | 
18 | O=C(NCc1ccccc1)N[C@H]1CC[C@H](CCN2CCN(c3nsc4ccccc34)CC2)CC1 | 9.74 | 8.85 | 8.28 | 9.04 |  |  | 7.78 |  | 
19 | O=C(N[C@H]1CC[C@H](CCN2CCN(c3nsc4cc([N+](=O)[O-])ccc34)CC2)CC1)c1ccco1 | 9.62 | 7.59 | 7.41 | 8.74 |  |  | 108 |  | 
20 | O=C(N[C@H]1CC[C@H](CCN2CCN(c3nsc4ccccc34)CC2)CC1)C1CC1 | 9.68 | 9.07 | 9.04 | 9.46 |  |  | 4.05 |  | 

Second part, led by results:

Row | pKi (D(3) dopamine receptor) | pKi (D(2) dopamine receptor) | pKi [1] | pKi [2] | inhibition [3] [%] | inhibition [4] [%] | SMILES | Ratio Ki (CHO) | Activity (Rattus norvegicus [5]) | inhibition (Rattus norvegicus [6])
21 | 9.85 | 8.55 | 8.68 | 9.06 |  |  | CCCC(=O)N[C@H]1CC[C@H](CCN2CCN(c3nsc4ccccc34)CC2)CC1 | 20 |  | 
22 |  |  |  |  | 100 | 108 | CSc1ccc2c(c1)C(N1CCN(C)CC1)Cc1ccccc1S2 (centres undefined) |  |  | 
23 | 9.11 | 9.29 | 8.85 | 9.30 |  |  | CCN(C)C(=O)N[C@H]1CC[C@H](CCN2CCN(c3nsc4ccccc34)CC2)CC1 | 0.65 |  | 
24 | 10.34 | 9.52 | 8.54 | 8.92 |  |  | CN([C@H]1CC[C@H](CCN2CCN(c3nsc4ccccc34)CC2)CC1)S(=O)(=O)c1cccs1 | 6.52 |  | 
25 | 10.24 | 9.46 | 7.96 | 8.09 |  |  | O=S(=O)(N[C@H]1CC[C@H](CCN2CCN(c3nsc4ccccc34)CC2)CC1)c1cccnc1 | 6.03 |  | 
26 | 9.57 | 8.77 | 8.96 | 9.20 |  |  | O=C(N[C@H]1CC[C@H](CCN2CCN(c3nsc4ccccc34)CC2)CC1)C(F)(F)F | 6.3 |  | 
27 | 9.51 | 8.02 | 8.52 | 9.62 |  |  | COCC(=O)N[C@H]1CC[C@H](CCN2CCN(c3nsc4ccccc34)CC2)CC1 | 31 |  | 
28 | 10.05 | 9.07 | 8.68 | 9.54 |  |  | O=C(N[C@H]1CC[C@H](CCN2CCN(c3nsc4ccccc34)CC2)CC1)c1cccnc1 | 9.44 |  | 
29 | 10.02 | 8.05 | 8.89 | 9.55 |  |  | CS(=O)(=O)N[C@H]1CC[C@H](CCN2CCN(c3nsc4ccccc34)CC2)CC1 | 93.7 |  | 
30 |  |  | 8.96 |  |  |  | O=S(=O)(N[C@H]1CC[C@H](CCN2CCN(c3nsc4ccccc34)CC2)CC1)c1cccs1 |  |  | Active
31 | 10.21 | 9.38 | 8.41 | 9.59 |  |  | Cc1ccc(S(=O)(=O)N[C@H]2CC[C@H](CCN3CCN(c4nsc5ccccc45)CC3)CC2)cc1 | 6.77 |  | 
32 | 8.96 | 7.85 | 7.48 | 8.37 |  |  | Nc1ccc2c(N3CCN(CC[C@H]4CC[C@H](NC(=O)c5ccco5)CC4)CC3)nsc2c1 | 12.7 |  | 
33 | 10.37 | 9.20 | 8.85 | 9.68 |  |  | O=C(Nc1ccccc1)N[C@H]1CC[C@H](CCN2CCN(c3nsc4ccccc34)CC2)CC1 | 14.7 |  | Active
34 | 10.28 | 7.74 | 8.82 | 8.96 |  |  | CCC(=O)N[C@H]1CC[C@H](CCN2CCN(c3nsc4ccccc34)CC2)CC1 | 346 |  | 
35 | 10.26 | 9.29 | 7.92 | 9.85 |  |  | O=C(Nc1cccnc1)N[C@H]1CC[C@H](CCN2CCN(c3nsc4ccccc34)CC2)CC1 | 9.27 |  | 
